Test results: ChEMBL document CHEMBL4266052, “Evaluation of Inhibitory Activities of UK-2A, an Antimycin-Type Antibiotic, and Its Synthetic Analogues against the Production of Anti-inflammatory Cytokine IL-4” (J Nat Prod, 2018)
Active and inactive are the calls of the source. No cut-off for these calls is given here.

Key:
[1] = test system: RBL-2H3; test: Anti-inflammatory activity in DNP-IgE-stimulated rat RBL2H3 cells assessed as reduction of IL4 secretion at >20 nM pretreated for 10 mins followed by DNP-HSA stimulation measured after 1 hr by ELISA; type: functional, cell-based
In short: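 RBL-2H3 cells, 2.5 × 10^4/well, cultured overnight, then sensitised 2 h with 50 ng/mL anti-DNP IgE in DMEM/10% FBS at 37 °C, 5% CO2. After washing, drug added in DMF (0.05% final). After 10 min, challenged with DNP-HSA (50 ng/mL final) for 1 h. Supernatant rat IL-4 measured by ELISA on Luminex multiplex system. Mean ± SEM, n = 3.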

[2] = test system: RBL-2H3; test: Cytotoxicity against rat RBL2H3 cells assessed as inhibition of cell proliferation at >5 nM after 24 hrs by CCK8 assay; type: cell-based; conditions: rbl-2h3, 24 h
[3] = test system: RBL-2H3; test: Cytotoxicity against rat RBL2H3 cells assessed as inhibition of cell proliferation up to 4000 nM after 24 hrs by CCK8 assay; type: cell-based; conditions: rbl-2h3, 24 h
In short: (§1)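 RBL-2H3 cells seeded 10^5/well, 12 h at 37 °C, 5% CO2, then exposed to drug in DMEM for 24 h at 37 °C; medium replaced with serum-containing medium, CCK-8 (WST-8) added, absorbance at 450 nm after 1 h. Relative viability vs control, n = 4, Student's t-test p < 0.05.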

[4] = test system: RBL-2H3; test: Anti-inflammatory activity in DNP-IgE-stimulated rat RBL2H3 cells assessed as reduction of IL4 secretion pretreated for 10 mins followed by DNP-HSA stimulation measured after 1 hr by ELISA
[5] = test system: RBL-2H3; test: Anti-inflammatory activity in DNP-IgE-stimulated rat RBL2H3 cells assessed as reduction of IL4 secretion at >2000 nM pretreated for 10 mins followed by DNP-HSA stimulation measured after 1 hr by ELISA; type: functional, cell-based
In short: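 RBL-2H3 cells (2.5 × 10^4/well, cultured overnight in DMEM + 10% FBS, penicillin/streptomycin, 37 °C, 5% CO2) sensitized 2 h with 50 ng/mL anti-DNP IgE, washed, then drug in DMF (0.05% final) added 10 min before DNP-HSA (50 ng/mL final); IL-4 in supernatant after 1 h by rat IL-4 ELISA/Luminex. IC50 from dose–response curves.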

[6] = test system: RBL-2H3; test: Cytotoxicity against rat RBL2H3 cells assessed as inhibition of cell proliferation at >40 nM after 24 hrs by CCK8 assay; type: cell-based; conditions: rbl-2h3, 24 h; in short: as §1

SMILES	Activity [1]	Activity [2]	Activity [3]	IC50 [4]	also measured
CCCC[C@H]1C(=O)O[C@H](C)[C@H](NC(=O)c2cccc(NC=O)c2O)C(=O)O[C@@H](C)[C@@H]1OC(=O)CC(C)C [ANTIMYCIN A3]	Active	Toxic	–	–	–
CCC[C@H]1C(=O)O[C@H](C)[C@H](NC(=O)c2cccc(NC=O)c2O)C(=O)O[C@@H](C)[C@@H]1OC(=O)CC(C)C	Active	Toxic	–	–	–
COc1ccnc(C(=O)N[C@H]2COC(=O)[C@H](Cc3ccccc3)[C@@H](OC(=O)CC(C)C)[C@H](C)OC2=O)c1O	–	–	Non-Toxic	4.39 µM	–
CCCCC[C@H]1C(=O)O[C@H](C)[C@H](NC(=O)c2cccc(NC=O)c2O)C(=O)O[C@@H](C)[C@@H]1OC(=O)CC(C)C	Active	Toxic	–	–	–
CCCC[C@H]1C(=O)OC[C@H](NC(=O)c2nccc(OC)c2O)C(=O)O[C@@H](C)[C@@H]1OC(=O)C(C)C	–	–	Non-Toxic	–	–
CC(C)C(=O)O[C@H]1[C@H](C)OC(=O)[C@@H](NC(=O)c2cccc(NC=O)c2O)COC(=O)[C@@H]1Cc1ccccc1	–	–	Non-Toxic	0.0413 µM	–
COc1ccnc(C(=O)N[C@H]2COC(=O)[C@H](Cc3ccccc3)[C@@H](OC(=O)C(C)C)[C@H](C)OC2=O)c1O	–	–	Non-Toxic	1.38 µM	Activity [5]: Active
CCCCCC[C@H]1C(=O)O[C@H](C)[C@H](NC(=O)c2cccc(NC=O)c2O)C(=O)O[C@@H](C)[C@@H]1OC(=O)CC(C)C [ANTIMYCIN A]	Active	Toxic	–	–	–
CC(C)C(=O)O[C@H]1[C@H](C)OC(=O)[C@@H](NC(=O)c2cccc(NC=O)c2O)[C@@H](C)OC(=O)[C@@H]1Cc1ccccc1 [SPLENOCIN B]	Active	–	–	–	Activity [6]: Toxic
